Test results taken from ChEMBL document CHEMBL4699581, “Design, synthesis, and biological evaluation of N-arylpiperazine derivatives as interferon inducers” (Bioorg Med Chem Lett, 2020).
Activity calls are given as the source filed them. The calls are words filed in the database; no cut-off is given here.

How the values were obtained:
Format in all cases: cell-based
[1] = Cytotoxicity against human THP-1 cells assessed as cell viability at 40 uM relative to control; details: read-out: Activity
How it was run: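 THP-1 viability was measured in parallel with the ISRE reporter readout after treatment with 40 μM of each compound. Results are given as mean ± standard deviation.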

[2] = test system: THP-1; test: Induction of type-1 IFN signalling in human THP-1 cells assessed as increase in type-1 interferon-induced ISG54-ISRE promoter activity by measuring increase in transcriptional activity of luciferase reporter gene at 40 uM by secreted luciferase reporter gene assay relative to control; details: filed as activator
How it was run: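 THP-1 monocytes carry an ISRE reporter (ISG54 minimal promoter with five ISRE elements) that drives a secreted luciferase. Each compound was tested at 40 μM. Luminescence was read and expressed as relative units normalized to a DMSO control, as mean ± standard deviation.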

[3] = test system: THP-1; test: Induction of type-1 IFN signalling in human THP-1 cells assessed as increase in IP-10 secretion at 20 uM by ELISA; details: filed as activator
How it was run: (§1)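 IFNβ and IP-10 released extracellularly from treated THP-1 cells were quantified by ELISA.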

[4] = test system: THP-1; test: Induction of type-1 IFN signalling in human THP-1 cells assessed as increase in IFNbeta secretion at 20 uM by ELISA; details: filed as activator; how it was run: as §1
[5] = test system: THP-1; test: Induction of type-1 IFN signalling in human THP-1 cells assessed as increase in IFN-stimulated IRF7 mRNA expression at 50 uM by qPCR analysis; details: filed as activator
[6] = test system: THP-1; test: Induction of type-1 IFN signalling in human THP-1 cells assessed as increase in IFN-stimulated OAS1 mRNA expression at 50 uM by qPCR analysis; details: filed as activator
[7] = test system: THP-1; test: Induction of type-1 IFN signalling in human THP-1 cells assessed as increase in IFN-stimulated IFIT3 mRNA expression at 50 uM by qPCR analysis; details: filed as activator
[8] = test system: THP-1; test: Induction of type-1 IFN signalling in human THP-1 cells assessed as increase in IFN-stimulated IFNbeta mRNA expression at 50 uM by qPCR analysis; details: filed as activator
[9] = Induction of type-1 IFN signalling in human THP-1 cells assessed as increase in type-1 IFN-induced ISG54-ISRE promoter activity by measuring increase in transcriptional activity of luciferase reporter gene by secreted luciferase reporter gene assay
How it was run: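 The THP-1 secreted-luciferase ISRE reporter (ISG54 minimal promoter plus five ISREs) was tested across a dose range. Luminescence was read as fold change over control. EC50 was calculated and Emax was interpolated from the dose-response curve.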

[10] = test system: THP-1; test: Cytotoxicity against human THP-1 cells assessed as cell viability at 2.5 to 40 uM; details: thp-1, 40 µM, dose 2.5-40 µM
How it was run: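 THP-1 viability was tested across a range of treatment concentrations up to 40 µM, alongside the ISRE reporter dose-response.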

[11] = test system: THP-1; test: Induction of type-1 IFN signalling in human THP-1 cells assessed as increase in IFN-stimulated CXCL10 mRNA expression at 50 uM by qPCR analysis; details: filed as activator

Compound | viability at 40 µM [1] [%] | Activity [2] [RU] | further results
O=[N+]([O-])c1ccc(NC(=S)N2CCN(c3cccc(Cl)c3Cl)CC2)cc1 | 97 | 1.1 | 
O=C(Nc1ccc(C(F)(F)F)cc1)N1CCN(c2cccc(Cl)c2Cl)CC1 | 61 | 3.9 | 
COc1ccc(C(=O)N2CCN(c3cccc(Cl)c3Cl)CC2)cc1 | 81 | 3.7 | 
O=C(Nc1ccc([N+](=O)[O-])cc1)N1CCN(c2cccc(Cl)c2Cl)CC1 | 90 | 1 | 
COc1cc(CC(=O)N2CCN(c3cccc(Cl)c3Cl)CC2)cc(OC)c1OC | 98 | 5.2 | Activity [3]: Active; Activity [4]: Active; Activity [5]: Active; Activity [6]: Active; Activity [7]: Active; Activity [8]: Active; EC50 [9]: 13.1 µM; Activity [10]: Non-Toxic; Activity [11]: Active
CCCCCCCCCCCCC(=O)N1CCN(c2cccc(Cl)c2Cl)CC1 | 89 | 1.3 | 
CC(C)NC(=S)N1CCN(c2cccc(Cl)c2Cl)CC1 | 84 | 1.2 | 
O=C(Nc1ccc(OC(F)(F)F)cc1)N1CCN(c2cccc(Cl)c2Cl)CC1 | 96 | 4.2 | 
COc1cccc(NC(=O)N2CCN(c3cccc(Cl)c3Cl)CC2)c1 | 87 | 2.7 | 
Fc1ccc(NC(=S)N2CCN(c3cccc(Cl)c3Cl)CC2)cc1 | 81 | 1.3 | 
Cc1cc([N+](=O)[O-])ccc1C(=O)N1CCN(c2cccc(Cl)c2Cl)CC1 | 84 | 1.4 | 
O=C(c1ccc(C(F)(F)F)cc1)N1CCN(c2cccc(Cl)c2Cl)CC1 | 90 | 1.8 | 
O=C(c1cccc(C(F)(F)F)c1)N1CCN(c2cccc(Cl)c2Cl)CC1 | 105 | 2.8 | 
O=C(c1ccc(Cl)cc1Cl)N1CCN(c2cccc(Cl)c2Cl)CC1 | 86 | 2.3 | 
COc1cc(OC)cc(C(=O)N2CCN(c3cccc(Cl)c3Cl)CC2)c1 | 83 | 1.9 | 
O=C(c1cnccn1)N1CCN(c2cccc(Cl)c2Cl)CC1 | 89 | 2.5 | 
O=C(CCc1ccccc1C(F)(F)F)N1CCN(c2cccc(Cl)c2Cl)CC1 | 96 | 2.5 | 
S=C(Nc1ccc(Br)cc1)N1CCN(c2cccc(Cl)c2Cl)CC1 | 46 | 0.4 | 
COc1ccc(NC(=O)N2CCN(c3cccc(Cl)c3Cl)CC2)cc1 | 98 | 3.3 | 
S=C(Nc1ccc(Cl)cc1)N1CCN(c2cccc(Cl)c2Cl)CC1 | 99 | 1.2 | 
O=C(Nc1cccc(OC(F)(F)F)c1)N1CCN(c2cccc(Cl)c2Cl)CC1 | 70 | 3 | 
O=C(Cc1cc(F)c(F)cc1F)N1CCN(c2cccc(Cl)c2Cl)CC1 | 101 | 2.8 | 
S=C(Nc1cccc(Br)c1)N1CCN(c2cccc(Cl)c2Cl)CC1 | 85 | 1.5 | 
O=C(Nc1cccc(C(F)(F)F)c1)N1CCN(c2cccc(Cl)c2Cl)CC1 | 76 | 3.3 | 
O=C(Nc1ccc(F)cc1)N1CCN(c2cccc(Cl)c2Cl)CC1 | 95 | 2.1 | 
